Measurements: ChEMBL document CHEMBL2169822, “Discovery and optimization of 1,3,4-trisubstituted-pyrazolone derivatives as novel, potent, and nonsteroidal farnesoid X receptor (FXR) selective antagonists” (J Med Chem, 2012)
Active and inactive are the calls of the source. The calls are words filed in the database; no cut-off is given here.

Tests used:
[1] = molecular target: T1, Glucocorticoid receptor (Homo sapiens) (UniProt P04150); experiment: Agonist activity at recombinant glucocorticoid receptor LBD expressed in HEK293T cells co-expressing GAL4 DBD at 20 uM by transactivation assay; format: functional, cell-based; details: HEK-293T
T1 sequence (whole entry): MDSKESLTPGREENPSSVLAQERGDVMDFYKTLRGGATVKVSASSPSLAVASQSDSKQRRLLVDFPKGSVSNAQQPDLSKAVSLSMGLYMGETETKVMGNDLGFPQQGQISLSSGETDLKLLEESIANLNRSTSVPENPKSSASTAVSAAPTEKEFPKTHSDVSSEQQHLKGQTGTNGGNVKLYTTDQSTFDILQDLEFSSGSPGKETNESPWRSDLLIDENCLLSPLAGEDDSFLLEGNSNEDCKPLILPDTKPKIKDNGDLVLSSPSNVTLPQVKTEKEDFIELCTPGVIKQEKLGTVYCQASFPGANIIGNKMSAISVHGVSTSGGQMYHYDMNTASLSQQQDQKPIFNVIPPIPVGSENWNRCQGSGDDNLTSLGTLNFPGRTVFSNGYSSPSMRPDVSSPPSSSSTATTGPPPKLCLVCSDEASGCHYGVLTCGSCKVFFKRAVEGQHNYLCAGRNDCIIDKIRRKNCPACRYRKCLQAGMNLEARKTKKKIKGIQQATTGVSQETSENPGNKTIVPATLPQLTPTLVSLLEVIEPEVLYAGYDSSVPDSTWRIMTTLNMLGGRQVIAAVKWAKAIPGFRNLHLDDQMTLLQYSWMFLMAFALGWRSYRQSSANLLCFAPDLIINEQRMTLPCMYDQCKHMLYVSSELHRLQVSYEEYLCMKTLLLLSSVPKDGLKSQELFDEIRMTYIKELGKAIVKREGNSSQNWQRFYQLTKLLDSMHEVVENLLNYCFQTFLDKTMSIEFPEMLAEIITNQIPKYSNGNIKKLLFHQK
Method in brief: (§1)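 One-hybrid assay in HEK293T cells cotransfected with a Gal4 DBD–NR-LBD fusion (RXRα, LXRα, GR, PR, PPARδ or PPARγ) plus UAS-TK-Luc reporter. Compound was 20 μM, given alone or with agonist: 9cRA 0.1 μM (RXRα), TO901317 0.5 μM (LXRα), dexamethasone 50 nM (GR), progesterone 100 nM (PR), GW1516 10 μM (PPARδ), rosiglitazone 10 μM (PPARγ). Luciferase read-out; three independent experiments.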

[2] = molecular target: T2, Oxysterols receptor LXR-alpha (Homo sapiens) (UniProt Q13133); experiment: Agonist activity at recombinant LXRalphaLBD expressed in HEK293T cells co-expressing GAL4 DBD at 20 uM by transactivation assay; format: functional, cell-based; details: HEK-293T; method in brief: as §1
T2 sequence (whole entry): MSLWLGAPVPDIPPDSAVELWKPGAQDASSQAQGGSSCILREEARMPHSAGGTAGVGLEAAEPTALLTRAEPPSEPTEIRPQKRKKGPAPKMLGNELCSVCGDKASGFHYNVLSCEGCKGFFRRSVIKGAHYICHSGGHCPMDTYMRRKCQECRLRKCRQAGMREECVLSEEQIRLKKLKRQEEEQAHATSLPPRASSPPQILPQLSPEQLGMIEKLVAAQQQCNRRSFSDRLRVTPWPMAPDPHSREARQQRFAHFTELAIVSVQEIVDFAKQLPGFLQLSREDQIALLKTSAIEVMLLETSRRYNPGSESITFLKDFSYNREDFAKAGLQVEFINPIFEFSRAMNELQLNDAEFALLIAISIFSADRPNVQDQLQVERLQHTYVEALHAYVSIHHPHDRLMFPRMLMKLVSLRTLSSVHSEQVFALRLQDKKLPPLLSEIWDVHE

[3] = molecular target: T3, Bile acid receptor (Homo sapiens) (UniProt Q96RI1); experiment: Antagonist activity at human FXR in human HepG2 cells assessed as inhibition of CDCA induced decrease of Cyp7A1 gene expression at 5 to 40 uM after 24 hrs by RT-PCR analysis; format: functional, cell-based
T3 sequence (whole entry): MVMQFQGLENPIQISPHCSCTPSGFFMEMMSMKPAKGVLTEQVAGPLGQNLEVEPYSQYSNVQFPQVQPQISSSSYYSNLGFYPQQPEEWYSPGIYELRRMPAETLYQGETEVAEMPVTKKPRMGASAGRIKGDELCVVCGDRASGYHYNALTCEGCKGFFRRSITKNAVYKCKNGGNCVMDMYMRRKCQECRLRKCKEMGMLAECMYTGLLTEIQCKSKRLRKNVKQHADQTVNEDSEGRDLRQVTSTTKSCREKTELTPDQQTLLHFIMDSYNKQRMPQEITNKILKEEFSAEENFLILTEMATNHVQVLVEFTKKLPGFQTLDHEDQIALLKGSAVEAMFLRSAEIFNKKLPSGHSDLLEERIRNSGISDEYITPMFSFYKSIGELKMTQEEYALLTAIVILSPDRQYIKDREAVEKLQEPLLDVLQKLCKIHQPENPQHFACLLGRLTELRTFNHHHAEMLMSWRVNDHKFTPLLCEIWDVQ
Method in brief: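 HepG2 cells in 6-well plates were treated with varied concentrations of compound, with or without 100 μM CDCA, for 24 h. Total RNA was taken with TRIzol and cDNA made by reverse transcription. Cyp7A1, SHP, BSEP and SREBP1c mRNA were measured by quantitative RT-PCR and normalized to β-actin. Three independent experiments.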

[4] = tested on: Mus musculus; experiment: Reduction of hepatic cholesterol level in cholesterol-fed C57BL/6 mouse at 100 mg/kg, po after 10 days; format: functional; parameters: scale not given: the % may be the effect or the level left
Method in brief: (§2)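 Male C57BL/6 mice, 8–12 weeks old, were randomized into five groups of nine. Control mice had ground chow; the other groups had chow with 2% cholesterol. Compound (50 or 100 mg/kg) or reference (100 mg/kg) was suspended in 0.5% CMC-Na and given by oral gavage; control and vehicle mice got 0.5% CMC-Na. Serum and hepatic triglyceride and total cholesterol were measured.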

[5] = tested on: Mus musculus; experiment: Reduction of serum triglyceride level in cholesterol-fed C57BL/6 mouse administered orally after 10 days; format: functional, organism-based; method in brief: as §2
[6] = molecular target: T3, Bile acid receptor (Homo sapiens); experiment: Antagonist activity at human FXR in human HepG2 cells assessed as reduction in triglyceride level after 24 hrs; format: functional, cell-based
Method in brief: (§3)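 HepG2 cells were serum-starved overnight in FBS-free DMEM, then given DMSO or compound for 24 h in serum-free DMEM. Cells were lysed in RIPA buffer, sonicated on ice and centrifuged at 12000 rpm, 4 °C. Triglyceride and total cholesterol in the cleared lysate were measured by kits, with total protein by BCA. At least three experiments.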

[7] = molecular target: T3, Bile acid receptor (Homo sapiens); experiment: Antagonist activity at human FXR in human HepG2 cells assessed as reduction in triglyceride level at 10 uM after 24 hrs; format: functional, cell-based; method in brief: as §3

Activity [1]: inactive
Activity [2]: inactive
inhibition [3]: Active
inhibition [6]: Dose-dependent effect
inhibition [7]: 35.2%
Structure (SMILES): COc1cc(/C=C2\C(=O)N(c3cccc([N+](=O)[O-])c3)N=C2c2ccccc2)ccc1O
Activity [4]: 47.5%
Activity [5]: Dose-dependent effect
